This is a sample that favours compounds with a hit; in the whole collection about 2.4% have one here.
S1P4 ag: human S1P4 receptor agonism; O95977; S1P4-expressing cell line, agonist reporter assay; activation, % at 4.98 µM; actives 0.35% (n = 220,000); in the data active means activation above about 11%
Target sequence (O95977 whole entry, looked up): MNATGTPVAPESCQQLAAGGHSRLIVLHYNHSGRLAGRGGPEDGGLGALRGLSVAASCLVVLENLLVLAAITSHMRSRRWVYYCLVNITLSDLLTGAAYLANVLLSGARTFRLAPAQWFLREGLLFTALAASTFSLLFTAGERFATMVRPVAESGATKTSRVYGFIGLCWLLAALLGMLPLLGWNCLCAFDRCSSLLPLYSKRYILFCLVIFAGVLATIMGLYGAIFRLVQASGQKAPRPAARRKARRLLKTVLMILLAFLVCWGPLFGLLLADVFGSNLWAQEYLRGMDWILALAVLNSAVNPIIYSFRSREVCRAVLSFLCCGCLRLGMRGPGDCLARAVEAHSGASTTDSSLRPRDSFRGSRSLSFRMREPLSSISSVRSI
NPY Y1 blocker: antagonists of human neuropeptide Y receptor Y1; P25929; HEK293-CNG Y1 cells, membrane potential fluorescence; NPY at EC95, then isoproterenol; inhibition, % at 3.6 µM; actives 1% (n = 200,000);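 active means inhibition above the campaign mean inhibition of all tested compounds plus 3 SD, cut at about 20% in these data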
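Benchmarks – high control isoproterenol alone, low control NPY with isoproterenol · Material – HEK293 Y1/CNG channel cell line · Times – dye 3 h, compound 60 min room temperature, stimulation 45 min · Probe or stimulus – NPY (25 nM), isoproterenol (1 µM), Ro 20-1724 (25 µM) · Evaluation – % inhibition of NPY effect · Signal – fluorescence, membrane potential probe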
S1P4 antagonist: antagonists of human S1P4 receptor; O95977; S1P4-expressing cells, antagonist mode, reporter read-out; inhibition, % at 4.98 µM; actives 0.26% (n = 220,000); AID 1510; in the data active means inhibition above about 29%
NPY2 pot ag: human NPY-Y2 potentiation or agonism, primary screen; cells expressing NPY-Y2, potentiator/agonist read-out; actives 0.45% (n = 220,000); P49146; activation, % at 3.6 µM; AID 1359; in the data active means activation above about 27%;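 further: cells stimulated with NPY near EC25 plus isoproterenol at EC100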
NPY Y2 blocker: antagonists of human neuropeptide Y receptor Y2 | P49146 | NPY-Y2 expressing cells, antagonist mode | inhibition, % at 2.7 µM | actives 0.99% (n = 140,000) | AID 793
NPY-Y1 PAM-ag: potentiators or agonists of human neuropeptide Y receptor Y1; NPY-Y1 expressing cells, potentiator/agonist activation; activation, % at 3.6 µM; actives 0.37% (n = 220,000); in the data active means activation above about 33%, passing the limit was not always enough;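 further: cells stimulated with NPY at EC10 then isoproterenol at EC100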
NPY1 antag conf: human NPY-Y1 antagonism, confirmation; shares compounds with NPY Y1 blocker; inhibition, % at 3.6 µM; HEK293-CNG NPY-Y1, membrane potential fluorescence, cAMP; NPY challenge against isoproterenol-raised cAMP; actives 21% (n = 1,200); in the data active means inhibition above about 20%
NPY-Y2 antag ct: counter-screen for NPY-Y1 antagonists: human NPY-Y2 antagonism | shares compounds with NPY Y1 blocker | HEK293 NPY-Y2 CNG membrane potential fluorescence; cells given NPY, then isoproterenol | inhibition, % at 3.6 µM | actives 28% (n = 1,200)
Each line names hits and unclear results; the compound was inactive in the other large screens (follow-up assays come after a bar, where shown). Unless noted, no stated cut-off is given here; in the data, active means inhibition above about 17%; inactive means the rest.

COc1ccc(OC)c(CCNC(=O)CS(=O)(=O)Cc2nc(-c3ccccc3C)oc2C)c1	NPY Y1 blocker 21 | NPY1 antag conf inactive | NPY-Y2 antag ct inactive
COc1ccc(OC)c(C2=NOC(C(=O)NCc3cccs3)C2)c1 (configuration not stated)	none (no result: NPY Y2 blocker)
CCOC(=O)Cn1c(=O)oc2cc(S(=O)(=O)NCc3ccccn3)ccc21	none
N/C(=N\OC(=O)Cc1cccs1)c1ccc([N+](=O)[O-])cc1	NPY Y1 blocker 24 | NPY1 antag conf inactive | NPY-Y2 antag ct inactive
CCN1C(=O)[C@@H]2C(C(=O)c3cnccn3)=NN[C@@H]2C1=O	none (no result: NPY Y1 blocker, NPY Y2 blocker)
CCOc1ccc(S(=O)(=O)Nc2cc(OC)ccc2OC)cc1	NPY Y1 blocker 27 | NPY1 antag conf inactive | NPY-Y2 antag ct inactive
O=C(c1ccc(Cl)nc1)N1CCN(S(=O)(=O)c2ccccc2)CC1	none (no result: NPY Y1 blocker, NPY Y2 blocker)
COc1ccc([N+](=O)[O-])cc1N(CC(O)CN(CC(C)C)CC(C)C)S(=O)(=O)c1ccccc1 (configuration not stated)	NPY Y1 blocker 69 | NPY1 antag conf 30 | NPY-Y2 antag ct inactive
CC(=O)c1c(C)oc2ccc(N(C(C)=O)S(=O)(=O)c3cccc4cccnc34)cc12	none (no result: NPY Y1 blocker, NPY Y2 blocker)
CCCNNC(=O)C(O)(c1cccc(C)c1)c1cccc(C)c1	NPY Y1 blocker 25.7 | NPY1 antag conf inactive | NPY-Y2 antag ct inactive
CC(C)NS(=O)(=O)c1ccc(CCC(=O)N2CCC(C(N)=O)CC2)cc1	none (no result: NPY Y2 blocker)
CN(C)CCNC(=O)COc1ccc(Cl)cc1Cl	none
O=c1cc(CN2CCN(c3ccccc3)CC2)c2c(ccc3ccccc32)o1	NPY Y1 blocker 44.0 | NPY1 antag conf 35.8 | NPY-Y2 antag ct 57.1
Cc1cccn2cc(CCNC(=O)Cc3cccs3)nc12	none (no result: NPY Y1 blocker, NPY Y2 blocker)
Cc1ccc(OCCN2CCN(c3ncnc4sc(C)c(C)c34)CC2)cc1	none
COC(=O)c1cc([N+](=O)[O-])c(-n2cncn2)c([N+](=O)[O-])c1	NPY Y1 blocker 28.2 (no result: NPY Y2 blocker) | NPY1 antag conf inactive | NPY-Y2 antag ct inactive
COCCCn1c(SCc2nnc(-c3ccc(OC)c(OC)c3)o2)nc2ccccc2c1=O	none
COc1ccc(C(C)(C)C)cc1S(=O)(=O)N1CCC(C(N)=O)CC1	NPY Y1 blocker 23 | NPY1 antag conf inactive | NPY-Y2 antag ct inactive
Cc1cc(C)n2ncc(C(=O)NC3CCCCC3)c2n1	none (no result: NPY Y2 blocker)
O=C(CSc1nnc(-c2cccs2)o1)c1cccs1	none
CCOC(=O)CC(NC(=O)C(CC)c1ccccc1)c1ccccc1Cl (configuration not stated)	NPY Y1 blocker 25.0 | NPY1 antag conf inactive | NPY-Y2 antag ct inactive
O=C(CCCCN1CCCCC1)c1ccc2c(c1)Cc1ccccc1-2	NPY Y1 blocker 24.2 (no result: NPY Y2 blocker) | NPY1 antag conf inactive | NPY-Y2 antag ct inactive
CCOC(=O)N1CCN(Cc2cc(Cl)c3cccnc3c2O)CC1	none (no result: NPY Y2 blocker)
CCOC(=O)c1ccc(Nc2ncnc3ccc(C)cc23)cc1	NPY Y1 blocker 45 | NPY1 antag conf inactive | NPY-Y2 antag ct inactive
O=C(c1ccc(Br)o1)N(Cc1ccccc1)Cc1ccccc1	NPY Y1 blocker 20.1 | NPY1 antag conf inactive | NPY-Y2 antag ct inactive
Clc1ccc(OCCN2CCN(c3ncnc4sccc34)CC2)cc1	NPY Y1 blocker 26 | NPY1 antag conf inactive | NPY-Y2 antag ct 20
CC(=O)/C(C=Nc1noc(C)c1Br)=C(\C)O	none (no result: NPY Y1 blocker, NPY Y2 blocker)
COc1ccc(N(C)S(=O)(=O)c2cccc(C(=O)NC3CCCCC3C)c2)cc1 (configuration not stated)	NPY Y1 blocker 24 (no result: NPY Y2 blocker) | NPY1 antag conf inactive | NPY-Y2 antag ct inactive
COc1ccc(C(CC(=O)O)NC(=O)c2sc3ccccc3c2Cl)cc1 (configuration not stated)	NPY Y1 blocker 21.7 | NPY1 antag conf inactive | NPY-Y2 antag ct inactive
O=C(NCc1ccco1)C1CCN(C(=O)c2cc3sccc3n2Cc2ccc(F)cc2)CC1	none
N=C1C(c2nc3ccccc3s2)=C(O)CN1NC(=O)c1c[nH]c2ccccc12	NPY Y1 blocker 28.5 (no result: NPY Y2 blocker) | NPY1 antag conf 25.5 | NPY-Y2 antag ct 28.3
Cc1ccc(N2C(=O)c3ccccc3C2C(=O)c2ccc(O)cc2O)cc1 (configuration not stated)	none
COc1cc(OC)nc(/N=C/NO)n1	none (no result: NPY Y1 blocker, NPY Y2 blocker)
COC(=O)c1cc(F)c(-n2cncn2)c(F)c1	none
C[n+]1c2n(c3ccccc31)N=C(c1cc(C(C)(C)C)c(O)c(C(C)(C)C)c1)CS2	NPY Y1 blocker 64.8 (no result: NPY Y2 blocker) | NPY1 antag conf 48.3 | NPY-Y2 antag ct 38.9
Cn1c2ccccc2c2cc(C(=O)O)ccc21	none
NC(=O)CN(c1ccc(Cl)cc1)S(=O)(=O)c1ccccc1	none
CCn1nc(C)c(CNC(=O)c2cc(COc3ccc(F)cc3Cl)on2)c1C	none (no result: NPY Y1 blocker, NPY Y2 blocker)
O=C(C[n+]1cc(-c2ccc(Cl)cc2)n2c1CCC2)Nc1nc(-c2ccc(F)cc2)cs1	none (no result: NPY Y1 blocker, NPY Y2 blocker)
O=C(Nc1ccc(CN2CCOCC2)cc1)c1ccc(-c2ccc(Br)cc2)o1	NPY Y1 blocker 30.5 | NPY1 antag conf inactive | NPY-Y2 antag ct 21.5
CCOc1ccc(CNc2ccc(S(N)(=O)=O)cc2)cc1	none (no result: NPY Y2 blocker)
c1csc(-c2nn3c(C4COc5ccccc5O4)nnc3s2)c1 (configuration not stated)	NPY Y1 blocker 24 | NPY1 antag conf inactive | NPY-Y2 antag ct inactive
Clc1cccc(CN2CCCCCCC2)c1Cl	none
CC(C)CC(C(=O)NC1CCCC1)N(Cc1cccs1)C(=O)c1snc(C(N)=O)c1N (configuration not stated)	NPY Y1 blocker 20.8 | NPY1 antag conf inactive | NPY-Y2 antag ct inactive
O=C1N(Cc2cccc(Cl)c2)C[C@@H]2C[C@@H](c3cccn3-c3nccs3)N3CCC[C@@]123	NPY Y1 blocker 26.3 (no result: NPY Y2 blocker) | NPY1 antag conf inactive | NPY-Y2 antag ct inactive
O=C(O)COc1ccccc1/C=N/NC(=O)CSc1nc2ccccc2n1Cc1ccccc1Cl	none (no result: NPY Y1 blocker, NPY Y2 blocker)
Cc1ccc(-c2noc(COc3ccccc3C)n2)cc1	NPY Y1 blocker 22.3 | NPY1 antag conf inactive | NPY-Y2 antag ct inactive
Cc1c2c(nc3c(C(=O)NC4CCCCC4C)cnn13)CCCC2 (configuration not stated)	NPY Y1 blocker 20.3 | NPY1 antag conf inactive | NPY-Y2 antag ct 22.4
